From PubChem
Only some compounds are listed: those with a hit (about 4.1% of all), similar ones and a draw of the others.
KCNQ1 inh = inhibitors of human KCNQ1 channel, primary screen, cell-based, thallium flux, high-throughput. Potassium voltage-gated channel subfamily KQT member 1 (Homo sapiens), P51787. AID 2642, 2010. 310,000 tested, 1.3% active. B-score at 10 µM. CHO-K1 KCNQ1, FluxOR thallium flux fluorescence; stronger effect = higher value;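 active = compounds whose thallium flux B-score, printed positive for inhibition, exceeds three library SD while starting fluorescence stays within three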;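 note: channel opened by potassium depolarization with thallium stimulus after 20 min compound exposure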
Target sequence (P51787 whole entry, looked up): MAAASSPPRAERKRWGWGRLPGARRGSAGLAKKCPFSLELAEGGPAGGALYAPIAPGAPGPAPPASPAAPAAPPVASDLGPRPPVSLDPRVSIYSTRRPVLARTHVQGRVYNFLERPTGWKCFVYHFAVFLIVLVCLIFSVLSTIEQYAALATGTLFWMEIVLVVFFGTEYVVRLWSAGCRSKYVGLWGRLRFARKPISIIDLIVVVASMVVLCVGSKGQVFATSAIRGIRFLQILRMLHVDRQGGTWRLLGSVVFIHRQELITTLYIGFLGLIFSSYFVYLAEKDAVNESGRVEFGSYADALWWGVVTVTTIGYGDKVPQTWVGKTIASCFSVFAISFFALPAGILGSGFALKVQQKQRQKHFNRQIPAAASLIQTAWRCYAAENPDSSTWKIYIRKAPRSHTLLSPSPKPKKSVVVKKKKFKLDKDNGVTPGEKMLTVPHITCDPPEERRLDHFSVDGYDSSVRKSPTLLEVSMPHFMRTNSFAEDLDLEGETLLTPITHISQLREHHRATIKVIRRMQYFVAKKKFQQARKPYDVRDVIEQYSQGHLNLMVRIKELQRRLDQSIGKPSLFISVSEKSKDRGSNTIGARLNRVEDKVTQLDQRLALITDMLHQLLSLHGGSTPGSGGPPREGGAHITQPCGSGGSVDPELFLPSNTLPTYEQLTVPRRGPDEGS
KCNK9 inh = KCNK9 potassium channel inhibitors, primary screen, HEK293 cells, thallium flux; FluxOR thallium flux fluorescence; stronger effect = lower value; B-score at 10 µM; 310,000 tested, 1.2% active; AID 488922, 2010;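 active = ratio B-score over 3 SD below the library mean, with starting fluorescence within 5 SD of its mean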;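 note: negative B-score means less thallium flux so channel inhibition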
hERG rescue = hERG rescue from dofetilide block, primary screen, cell-based, CHO-hERG, FluxOR thallium flux, dofetilide IC70. Voltage-gated inwardly rectifying potassium channel KCNH2 (Homo sapiens), Q12809. 310,000 tested, 0.51% active. AID 1511, 2009. dofetilide IC70 present. activation (rescue from dofetilide block), less the hit threshold, % at 10 µM;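 active = activation above the mean of controls blocked by dofetilide plus 5 SD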;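 note: thallium influx through hERG after potassium depolarization seen as dye fluorescence rise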
KCNQ1 pot = potentiators or activators of KCNQ1 channel, primary screen, cell-based, thallium flux, high-throughput. AID 2648, 2010. B-score at 10 µM. Potassium voltage-gated channel subfamily KQT member 1 (Homo sapiens), P51787. 310,000 tested, 0.35% active. CHO-K1 KCNQ1, thallium flux FluxOR fluorescence; stronger effect = higher value;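 active = fluorescence ratio B-score, a plate-corrected score, at least three library SD, with initial intensity B-score within 5 SD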
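Schedule – 37 °C overnight plating, 90-min dark dye load, 20-min compound pretreatment · System – stable KCNQ1 CHO-K1 line · Probe or stimulus – thallium- and potassium-containing depolarizing buffer · Measured by – kinetic FluxOR fluorescence, 10 s baseline plus 110 s post-stimulus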
KCC2 mod = KCC2 cotransporter modulators, thallium flux, primary screen, cell-based, HEK293 KCC2, FluoZin-2 fluorescence, MLSMR; KCC2 cells, thallium flux FluoZin-2 fluorescence; B-score of Tl+ flux slope (higher = more flux/activation; lower = inhibition) at 10 µM; 190,000 tested, 2.2% active; AID 1456, 2008;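 active = thallium flux slope and its plate-corrected score both differing from the plate sample mean at a set confidence after two filtering rounds, in either direction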;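 note: slope of fluorescence scaled to starting intensity during 10 to 20 s after thallium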
KCNK3 block = human KCNK3 channel inhibitors, primary screen, CHO cells, FluxOR thallium flux, B-score; FluxOR fluorescence; stronger effect = lower value; B-score at 10 µM; 340,000 tested, 0.84% active;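 active = B-score under library mean minus 4 SD, starting fluorescence ratio at most library mean plus 5 SD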;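 note: more negative B-score means stronger inhibition of thallium flux through KCNK3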
KCNK3 confirm = retest of human KCNK3 channel inhibitors, confirmation, CHO cells, FluxOR thallium flux, triplicate. ratio percent of control, % at 10 µM. 2,400 tested, 99% active. FluxOR fluorescence; 0% buffer, 100% carvedilol maximal block. AID 651638, 2012. shares compounds with KCNK3 block;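 active = ratio percent of control, averaged over triplicates, above buffer control mean plus 5 SD, cut at about 64% in these data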;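 note: ratio is the fluorescence rise from min to max over baseline after thallium stimulus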
KCNK3 uninduced = thallium flux inhibition in non-induced cells, primary screen, counter-screen for KCNK3 inhibitor project, cell-based, non-induced KCNK3 line, FluxOR thallium, triplicate. shares compounds with KCNK3 block. non-induced KCNK3 parental cells; stronger effect = lower value. thallium flux ratio (lower = more inhibition) at 10 µM. 2,400 tested, 40% active;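 active = thallium flux ratio, averaged over three wells, more than 5 SD below the buffer control mean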;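 note: host cells are CHO cells without KCNK3 induction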
Of the large screens only hits and unclear results are named; the others gave an inactive call (follow-up assays come after a bar, where shown).

CSCC[C@H](NC(=O)c1ccc(Cl)c(S(=O)(=O)N2CCCC2)c1)c1nc2ccccc2[nH]1	KCNK3 block -11 | KCNK3 confirm 107 | KCNK3 uninduced inactive
Cc1oc(-c2cccc3ccccc23)nc1CN1CCN(c2ncnc3ccccc23)CC1	KCNK3 block -9.67 | KCNK3 confirm 112.3 | KCNK3 uninduced inactive
Cc1cc(C)n2cc(CSCc3ccco3)nc2n1	KCNK3 block -16.8 (no result: KCC2 mod) | KCNK3 confirm 77.7 | KCNK3 uninduced inactive
CSc1ccc(CN(C)C(C)C(=O)Nc2ccc(F)c(F)c2F)cc1 (stereo not drawn)	none
N#C/C(=C\c1cc(Cl)ccc1O)C(=O)NC1CCCCC1	none (no result: KCC2 mod)
COc1cccc2cc(C(C)N(CCCN3CCOCC3)C(=S)Nc3ccc(C)c(C)c3)oc12 (stereo not drawn)	KCNK3 block -9.26 | KCNK3 confirm 89.0 | KCNK3 uninduced inactive
O=C(Nc1cc(C(F)(F)F)ccc1N1CCOCC1)C1CCCO1 (stereo not drawn)	none (no result: KCNQ1 inh, KCNK9 inh, hERG rescue, KCNQ1 pot, KCC2 mod)
COc1ccc(C(=O)Nc2cccc(C(=O)NCc3ccccc3)c2)cc1	none
CN(C)CCCNC(=O)C1(O)c2cc(Br)ccc2NC(=O)N1c1ccc(Cl)cc1 (stereo not drawn)	none (no result: KCC2 mod)
COc1ccccc1N1CCN(C2CCCN(C(=O)CCc3c(C)noc3C)C2)CC1 (stereo not drawn)	none (no result: KCC2 mod)
O=C(NCCC(c1ccccc1)c1ccccc1)c1ccc(Br)o1	KCNK3 block -9.7 (no result: KCC2 mod) | KCNK3 confirm 114.0 | KCNK3 uninduced inactive
CS(=O)(=O)N(Cc1ccc(Cl)cc1)c1ccc(C(=O)NCc2ccccn2)cc1	none
N#CCCCc1cc2ccccc2cn1	none (no result: KCNQ1 inh, KCNK9 inh, hERG rescue, KCNQ1 pot, KCC2 mod)
O=C(Nc1ccccc1F)c1ccc(-c2cccc([N+](=O)[O-])c2)o1	none (no result: KCC2 mod)
CC(C1CC1)N(Cc1ccccc1)C(=S)Nc1ccccc1 (stereo not drawn)	KCNK3 block -12 | KCNK3 confirm 113 | KCNK3 uninduced inactive
CCCn1c(SCC(=O)c2cc(C)n(-c3cc(C)on3)c2C)n[nH]c1=O	none (no result: KCNQ1 inh, KCNK9 inh, hERG rescue, KCNQ1 pot, KCC2 mod)
CCCCOc1ccc(-c2nnn(C(C)(C)C(=O)OC)n2)cc1	KCNK9 inh -6.65, KCNK3 block -11.3 | KCNK3 confirm 96.0 | KCNK3 uninduced inactive
C=CCn1c2ccccc2c(=O)c2cc(C#Cc3ccccn3)ccc21	none (no result: KCNQ1 inh, KCNK9 inh, hERG rescue, KCNQ1 pot, KCC2 mod)
O=C(c1ccc2c(c1)N(Cc1ccccc1)CCS2)N1CCCCC1	KCNK3 block -9.89 | KCNK3 confirm 124.0 | KCNK3 uninduced 0.134
Cc1ccc(NC(=O)CSCC(=O)Nc2ccccc2N2CCCC2)cc1	none (no result: KCC2 mod)
O=C(NCCSc1c[nH]c2ccccc12)c1ccc(Br)o1	KCNK9 inh -7.9, KCNK3 block -10.7 | KCNK3 confirm 98.0 | KCNK3 uninduced inactive
Cc1noc(C)c1COc1cccc(C(=O)Nc2ccc3c(c2)OCO3)c1	none
CCCCOc1ccc2ccccc2c1C=O	KCNK3 block -15.1 | KCNK3 confirm 129.3 | KCNK3 uninduced inactive
CC(=O)c1ccc(OCCCC(=O)Nc2ccc(S(=O)(=O)N3CCOCC3)cc2)cc1	none (no result: KCC2 mod)
O=C(Nc1ccnn1C1CCNCC1)c1ccc2c(c1)OCO2	none (no result: KCNQ1 inh, KCNK9 inh, hERG rescue, KCNQ1 pot, KCC2 mod)
Nc1nc2ncc(C(=O)c3cc(Cl)cc(Cl)c3O)cc2s1	none
CCOc1ccccc1CN1C(=O)C2(OCCO2)c2ccccc21	KCNK3 block -9.7 (no result: KCC2 mod) | KCNK3 confirm 108 | KCNK3 uninduced inactive
c1ccc(CN2CCC(Nc3nc(-c4cccs4)nc4ccccc34)CC2)cc1	KCNK3 block -10 | KCNK3 confirm 126.0 | KCNK3 uninduced 0.14
O=C(Nc1ccc2nc(-c3ccco3)[nH]c2c1)c1ccco1	KCNK3 block -8.94 | KCNK3 confirm 139.7 | KCNK3 uninduced inactive
O=C(O)c1cccc(S(=O)(=O)Nc2cc(Cl)ccc2Cl)c1	none
Cc1cccc(C(=O)c2cnc3ccccc3c2-c2ccccc2)c1	KCNK9 inh -6.73, KCNK3 block -11.4 | KCNK3 confirm 129.0 | KCNK3 uninduced 0.137
Cc1cccc(OCC(=O)Nc2ccccc2N2CCCC2)c1C	KCNK3 block -9.8 (no result: KCC2 mod) | KCNK3 confirm 118.3 | KCNK3 uninduced 0.142
N#CCc1nn(Cc2ccc(F)cc2)c(=O)c2ccccc12	KCNK3 block -9.03 (no result: KCC2 mod) | KCNK3 confirm 94.3 | KCNK3 uninduced inactive
O=C(NCCCSc1ccccc1)c1cc(Br)ccc1O	KCNK3 block -8.8 (no result: KCC2 mod) | KCNK3 confirm 151 | KCNK3 uninduced 0.12
COc1cccc(Cn2cnc3c(NS(=O)(=O)c4ccc(Cl)cc4Cl)c(C)c(C)cc32)c1	none (no result: KCC2 mod)
c1ccc(CN2CCN(c3nc(NCc4ccco4)c4ccccc4n3)CC2)cc1	KCNK3 block -11 | KCNK3 confirm 141 | KCNK3 uninduced 0.1
O=C(NC(=S)Nc1ccc(Oc2ccc(Cl)cc2)cc1)c1ccccc1	none
Cc1nn2c(-c3cccc(NC(=O)c4ccco4)c3)nnc2c2ccccc12	KCNK3 block -14 | KCNK3 confirm 106 | KCNK3 uninduced inactive
O=C(COc1c(Cl)cccc1Cl)Nc1ccccc1N1CCCC1	KCNK3 block -9.11 (no result: KCC2 mod) | KCNK3 confirm 120.7 | KCNK3 uninduced 0.132
CC(Oc1ccc(F)cc1)C(=O)Nc1sc2c(c1C(=O)NCc1cccnc1)CCCC2 (stereo not drawn)	KCNK3 block -8.88 | KCNK3 confirm 112.7 | KCNK3 uninduced inactive
CN(c1ccccc1)S(=O)(=O)c1cccc(NC(=O)c2cc(=O)c3ccccc3o2)c1	KCNK3 block -10.2 | KCNK3 confirm 136.7 | KCNK3 uninduced inactive
O=C(NCc1cccs1)c1cc(S(=O)(=O)N2CCCCC2)ccc1Cl	none
O=C(COc1ccccc1F)Nc1c2c(nn1-c1ccccc1)CS(=O)(=O)C2	none (no result: KCC2 mod)
